Compound activity (PubChem)
SENP1 inh: human SENP1 catalytic domain inhibitors, primary screen, biochemical, FRET, uHTS; 360,000 tested, 0.21% active; recombinant SENP1 catalytic domain, CyPet-SUMO1-YPet FRET cleavage; AID 624204, 2012; Sentrin-specific protease 1 (Homo sapiens), Q9P0U3; inhibition, % at 10 µM;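 active = inhibition at least 30% at 10 µM, raw YFP signal under a set limit, fluorescence ratio 0.5 to 1.5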;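 note: 0% = enzyme with DMSO and 100% = no enzyme wells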
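Test system: recombinant human SENP1 catalytic domain, His6-tagged / Medium: pH 8 Tris buffer with EDTA, NaCl, BME, BSA, NP40, catalase / Also added: SUMO1 FRET substrate flanked by Cypet and Ypet, 25 nM / Times: 50 min reaction at room temperature / Signal: FRET, CFP and YFP emission / Control set: no-enzyme low control and enzyme-plus-DMSO high control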
SENP7 block: SENP7 protease inhibitors, primary screen, biochemical, luminescence, uHTS. Sentrin-specific protease 7 (Homo sapiens), Q9BQF6. recombinant SENP7, Z-RLRGG-aminoluciferin luminescence, 40 min. 330,000 tested, 1.5% active. inhibition, % at 5 µM. AID 434973, 2010;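 active = inhibition above about 50% at the single test dose, limit read from the data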;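 note: plate controls were DMSO with enzyme for no effect and no enzyme buffer wells for full effect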
Target sequence (Q9BQF6 706-1050 limits assumed): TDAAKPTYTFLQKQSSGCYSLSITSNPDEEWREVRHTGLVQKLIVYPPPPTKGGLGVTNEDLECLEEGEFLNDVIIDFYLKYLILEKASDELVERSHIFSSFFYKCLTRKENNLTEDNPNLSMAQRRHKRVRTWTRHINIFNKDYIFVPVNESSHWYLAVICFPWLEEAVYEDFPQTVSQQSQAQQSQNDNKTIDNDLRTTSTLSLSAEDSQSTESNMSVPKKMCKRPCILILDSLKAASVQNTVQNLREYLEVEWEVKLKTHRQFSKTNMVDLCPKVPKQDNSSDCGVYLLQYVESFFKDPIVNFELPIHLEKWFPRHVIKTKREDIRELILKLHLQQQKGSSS
SENP6 block: SENP6 protease inhibitors, primary screen, biochemical, luminescence, uHTS. 330,000 tested, 1.8% active. Sentrin-specific protease 6 (Homo sapiens), Q9GZR1. inhibition, % at 10 µM. Recombinant SENP6 catalytic domain, aminoluciferin luminescence. AID 2599, 2010;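 active = inhibition above about 50% at the single tested dose, limit read from the data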;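 note: plate controls were DMSO wells with enzyme for no effect and DMSO wells lacking enzyme for full effect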
SENP8 block-1: SENP8 protease inhibitors, primary screen, biochemical, luminescence; purified SENP8, Z-RLRGG-aminoluciferin cleavage; AID 2540, 2010; inhibition, % at 10 µM; Sentrin-specific protease 8 (Homo sapiens), Q96LD8; 330,000 tested, 1.2% active; in the data active = inhibition above about 50%
SENP8 block-2: human SENP8 protease inhibitors, primary screen, biochemical, fluorescence, Nedd8 protein substrate, uHTS | 360,000 tested, 0.64% active | inhibition, % at 20 µM | recombinant SENP8 | AID 602440, 2012; in the data active = inhibition mostly above about 40%, no sharp cut-off; inactive = mostly below about 27%
HSP90 inh: HSP90 inhibitors, primary screen, cell lysate, luminescence; Rabbit reticulocyte lysate, luciferase refolding luminescence, 3 h; inhibition, % at 5.6 µM; 290,000 tested, 0.91% active; AID 1789, 2009;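 active = inhibition above the screen-wide mean plus 3 SD, computed separately per campaign, cut at about 16% in these data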;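 note: 0% = DMSO wells and 100% = 60 µM geldanamycin wells; inhibitors lower the luminescence because luciferase stays unfolded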
SENP8 confirm: SENP8 protease inhibitors, retest, confirmation, biochemical, luminescence, single concentration. shares compounds with SENP7 block. Recombinant SENP8, Z-RLRGG-aminoluciferin luminescence, 60 min. inhibition, % at 12.5 µM. 6,200 tested, 40% active. AID 488912, 2010;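 active = mean inhibition across replicates above about 50%, limit read from the data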
SENP6 confirm: SENP6 protease inhibitors, confirmation, biochemical, luminescence, single concentration | 6,200 tested, 58% active | recombinant SENP6, Z-RLRGG-aminoluciferin luminescence | shares compounds with SENP7 block | inhibition, % at 12.5 µM | AID 488915, 2010
SENP7 confirm: SENP7 protease inhibitors, retest, confirmation, biochemical, luminescence, single concentration. inhibition, % at 12.5 µM. recombinant SENP7, Z-RLRGG-aminoluciferin luminescence, 40 min. shares compounds with SENP7 block. 6,200 tested, 69% active
Casp3 select: caspase-3 protease inhibitors, confirmation, selectivity assay for SENP inhibitor project, biochemical, single concentration; shares compounds with SENP7 block; purified caspase-3, Z-DEVD-aminoluciferin luminescence, 60 min; inhibition, % at 12.5 µM; 6,200 tested, 60% active;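 active = mean inhibition above about 50%, limit read from the data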;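 note: plate controls were enzyme with DMSO for no effect and wells without caspase-3 for full effect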
Target sequence (P42574 28-227 limits assumed): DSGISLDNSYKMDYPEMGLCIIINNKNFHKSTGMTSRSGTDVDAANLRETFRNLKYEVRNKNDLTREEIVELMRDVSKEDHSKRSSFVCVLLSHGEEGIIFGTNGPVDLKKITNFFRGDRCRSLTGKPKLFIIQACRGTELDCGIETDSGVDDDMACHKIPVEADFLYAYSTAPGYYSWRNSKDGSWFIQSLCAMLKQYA
Luc interf: luminescence interference (SENP counter-screen). shares compounds with SENP7 block. Pre-incubated SENP8/Z-RLRGG-aminoluciferin, luciferase luminescence interference. inhibition, % at 12.5 µM. 6,200 tested, 39% active;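 active = mean inhibition above about 50% when retested at one dose, limit read from the data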;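 note: plate controls were DMSO wells with completed reaction for no effect and substrate without enzyme for full effect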
An asterisk follows results filed as active. A selection: hits, their analogues and other compounds. The true share with any hit is near 2.9%.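 Rule for the calls, unless noted: active = mean inhibition above about 50% in the one-dose retest (limit read from the data); inactive = the rest.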

O=C(Nc1cccc(F)c1)c1ccc(-c2ccccc2Cl)o1 was read as SENP1 inh 0, SENP7 block 34, SENP6 block 54*, SENP8 block-1 42, SENP8 block-2 -6, HSP90 inh 3, SENP8 confirm 47, SENP6 confirm 50, SENP7 confirm 70*, Casp3 select 25 and Luc interf 21.
N/C(=N\OC(=O)Cc1ccccc1)c1ccccn1 was read as SENP1 inh 5, SENP7 block -12, SENP6 block -6, SENP8 block-1 -8, SENP8 block-2 26 and HSP90 inh 0.
Screening COc1cccc(-c2ccc3c(N)c(C(=O)NC4CC4)sc3n2)c1 returned SENP1 inh -32, SENP7 block 50, SENP6 block 60*, SENP8 block-1 46, SENP8 block-2 -460, HSP90 inh 7, SENP8 confirm -16, SENP6 confirm -14, SENP7 confirm 19, Casp3 select 10 and Luc interf 24.
O=C(Nc1ccc(F)cc1)Nc1nnc([C@@H]2C[C@H](O)[C@@H](CO)O2)s1 was read as SENP1 inh 1 and SENP8 block-2 21.
`COc1cc(O)c(C(=O)O)c(CCc2ccccc2)c1` gave SENP1 inh 1, SENP7 block -9 and SENP8 block-2 1.
For Cc1ccc(-c2nc3cc(N)ccc3o2)cc1Br the results were SENP1 inh 7, SENP7 block 91*, SENP6 block 93*, SENP8 block-1 87*, SENP8 block-2 -307, HSP90 inh -2, SENP8 confirm 2, SENP6 confirm 91*, SENP7 confirm 101*, Casp3 select 74* and Luc interf 28.
For COc1ccc2oc(C(=O)Nc3nc(C)cs3)c(C)c2c1 the results were SENP1 inh -28, SENP7 block 61*, SENP6 block 46, SENP8 block-1 43, SENP8 block-2 -348, SENP8 confirm 17, SENP6 confirm 37, SENP7 confirm 72*, Casp3 select 55* and Luc interf 34.
For Cc1c(C(C)(C)C)sc(=NC(=O)c2ccccc2O)n1C the results were SENP1 inh -1, SENP7 block 72*, SENP6 block 63*, SENP8 block-1 60*, SENP8 block-2 -288, HSP90 inh 6, SENP8 confirm 19, SENP6 confirm 12, SENP7 confirm 2, Casp3 select 12 and Luc interf -3.
CC(C)(C)NC(=O)C(c1cccc2ccccc12)n1c(=O)c(-c2cc3ccccc3[nH]2)nc2ccccc21 (centres undefined) was read as SENP1 inh -17 and SENP8 block-2 -414.
COc1cccc(C(=O)COc2ccc(NC(=O)c3cccs3)cc2)c1 was read as SENP1 inh 2, SENP7 block -16, SENP6 block -8, SENP8 block-1 -18, SENP8 block-2 11 and HSP90 inh -3.
`O=C(O)c1cccc(NC(=O)c2ccc3c(c2)C(=O)N(C2CCCCC2)C3=O)c1` gave SENP1 inh 2, SENP7 block 97*, SENP6 block 95*, SENP8 block-1 93*, SENP8 block-2 0, HSP90 inh 9, SENP8 confirm 83*, SENP6 confirm 81*, SENP7 confirm 100*, Casp3 select 62* and Luc interf 50.
Screening COc1cc(C)c(C(=O)Oc2cc(C)c(C(=O)O)c(O)c2)c(O)c1 returned SENP1 inh 0, SENP7 block -3, SENP6 block 56*, SENP8 block-1 55*, SENP8 block-2 34, SENP8 confirm 42, SENP6 confirm 35, SENP7 confirm 64*, Casp3 select 22 and Luc interf 59*.
For O=C(O)COn1c(-c2ccccc2)nc2ccc(Cl)cc21 the results were SENP1 inh 2, SENP7 block -4, SENP6 block -18, SENP8 block-1 -2, SENP8 block-2 -4 and HSP90 inh -2.
For Cc1cccc(NC(=O)CN2C(=O)S/C(=C\c3ccc(O)c([N+](=O)[O-])c3)C2=O)c1 the results were SENP1 inh 3, SENP7 block -3, SENP6 block 51*, SENP8 block-1 27, SENP8 block-2 26, HSP90 inh -2, SENP8 confirm 13, SENP6 confirm 4, SENP7 confirm 17, Casp3 select 24 and Luc interf 15.
`CCOC(=O)c1ccc(S(=O)(=O)N2CCN(C3CC(=O)N(c4ccccc4C(F)(F)F)C3=O)CC2)cc1` (centres undefined) gave SENP1 inh -1, SENP7 block -6, SENP6 block 6, SENP8 block-1 3 and SENP8 block-2 5.
Cc1[nH]n(-c2ccc([N+](=O)[O-])cc2)c(=O)c1C=NCCN1CCN(C(=O)c2cccc(F)c2)CC1 was read as SENP1 inh 5, SENP7 block 88*, SENP6 block 90*, SENP8 block-1 67*, SENP8 block-2 15, HSP90 inh 1, SENP8 confirm 9, SENP6 confirm 10, SENP7 confirm 6, Casp3 select 49 and Luc interf 57*.
Screening CCOC(=O)C1CCN(C(=O)c2cc3cc4ccc(C)cc4nc3o2)CC1 returned SENP1 inh 2, SENP7 block 0, SENP6 block 18, SENP8 block-1 -1, SENP8 block-2 -111 and HSP90 inh -2.
